Data as given in the M2OR odorant receptor database.

What was measured:
Settings in all cases: stereoisomer not certain
UniProt Q8VGZ2 = target: T1, UniProt Q8VGZ2
T1 sequence (whole entry): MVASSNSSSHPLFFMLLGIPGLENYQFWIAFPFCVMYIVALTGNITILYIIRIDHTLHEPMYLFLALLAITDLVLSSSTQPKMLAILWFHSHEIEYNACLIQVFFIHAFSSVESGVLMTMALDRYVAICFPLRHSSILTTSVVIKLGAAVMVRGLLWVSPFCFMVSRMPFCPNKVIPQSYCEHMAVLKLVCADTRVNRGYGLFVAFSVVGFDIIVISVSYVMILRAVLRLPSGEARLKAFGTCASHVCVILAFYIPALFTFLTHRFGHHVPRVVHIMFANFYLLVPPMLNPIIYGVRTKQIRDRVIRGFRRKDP
Summary of the method: (§1)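 Each receptor–molecule pair is labelled responsive or non-responsive (inactive) according to whether the original authors judged the measured signal statistically different from baseline. The data were taken from the main text and supplementary material of published papers and checked for typos and inconsistencies. Assay methods differed by source, with transient luciferase assays in mammalian cell lines being common.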

UniProt Q8VGZ7 = target: T2, UniProt Q8VGZ7
T2 sequence (whole entry): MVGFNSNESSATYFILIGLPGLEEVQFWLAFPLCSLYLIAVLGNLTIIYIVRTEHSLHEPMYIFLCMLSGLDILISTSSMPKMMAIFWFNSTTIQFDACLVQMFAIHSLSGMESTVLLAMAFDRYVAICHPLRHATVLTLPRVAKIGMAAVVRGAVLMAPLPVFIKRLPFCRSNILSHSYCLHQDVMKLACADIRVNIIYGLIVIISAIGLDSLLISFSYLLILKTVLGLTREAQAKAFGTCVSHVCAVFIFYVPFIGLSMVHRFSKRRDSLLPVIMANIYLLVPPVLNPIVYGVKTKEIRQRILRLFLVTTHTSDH
Summary of the method: as §1

UniProt Q8VH16 = target: T3, UniProt Q8VH16
T3 sequence (whole entry): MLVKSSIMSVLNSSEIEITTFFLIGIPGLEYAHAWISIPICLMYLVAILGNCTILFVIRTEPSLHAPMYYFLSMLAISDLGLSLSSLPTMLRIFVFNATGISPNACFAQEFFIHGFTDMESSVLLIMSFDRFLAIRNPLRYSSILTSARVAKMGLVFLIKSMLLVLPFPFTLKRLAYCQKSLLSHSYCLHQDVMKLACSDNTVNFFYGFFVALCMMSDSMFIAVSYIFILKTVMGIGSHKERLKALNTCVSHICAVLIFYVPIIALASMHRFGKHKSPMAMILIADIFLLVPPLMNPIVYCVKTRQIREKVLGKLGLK
Summary of the method: as §1

UniProt Q8VH20 = target: T4, UniProt Q8VH20
T4 sequence (whole entry): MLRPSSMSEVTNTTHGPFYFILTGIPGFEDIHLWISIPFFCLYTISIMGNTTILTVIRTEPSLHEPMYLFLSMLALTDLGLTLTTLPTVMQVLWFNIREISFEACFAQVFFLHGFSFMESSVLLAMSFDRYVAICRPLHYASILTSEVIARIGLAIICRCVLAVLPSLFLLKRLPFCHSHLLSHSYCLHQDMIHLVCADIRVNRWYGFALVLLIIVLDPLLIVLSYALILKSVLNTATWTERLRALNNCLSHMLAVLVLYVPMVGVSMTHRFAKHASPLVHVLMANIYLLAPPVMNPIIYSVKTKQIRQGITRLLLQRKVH
Summary of the method: as §1

UniProt Q8VH21 = target: T5, UniProt Q8VH21
T5 sequence (whole entry): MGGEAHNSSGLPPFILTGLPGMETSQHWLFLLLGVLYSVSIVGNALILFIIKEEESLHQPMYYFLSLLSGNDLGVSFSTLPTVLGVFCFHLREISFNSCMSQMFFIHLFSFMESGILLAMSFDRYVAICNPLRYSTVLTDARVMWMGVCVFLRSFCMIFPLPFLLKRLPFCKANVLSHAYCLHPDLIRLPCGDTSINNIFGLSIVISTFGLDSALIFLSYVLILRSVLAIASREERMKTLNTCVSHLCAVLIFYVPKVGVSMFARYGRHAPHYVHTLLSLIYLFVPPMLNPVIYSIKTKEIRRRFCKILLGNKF
Summary of the method: as §1

UniProt Q924H8 = target: T6, UniProt Q924H8
T6 sequence (whole entry): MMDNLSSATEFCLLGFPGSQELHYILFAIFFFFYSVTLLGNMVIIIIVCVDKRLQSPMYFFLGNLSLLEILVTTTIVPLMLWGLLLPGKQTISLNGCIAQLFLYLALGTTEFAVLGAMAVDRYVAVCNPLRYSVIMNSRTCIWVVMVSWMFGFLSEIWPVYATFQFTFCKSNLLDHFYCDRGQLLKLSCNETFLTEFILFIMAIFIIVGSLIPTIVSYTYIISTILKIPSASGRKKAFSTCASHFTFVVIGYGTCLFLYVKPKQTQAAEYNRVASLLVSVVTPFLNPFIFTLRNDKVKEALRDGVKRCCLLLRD
Summary of the method: as §1

Measured: odorant receptor agonist call;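 also: active if original authors judged signal statistically different from baseline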

c1ccc2ncccc2c1
inactive: all assays above

CCCCCOC(=O)CC
inactive: all assays above

CCCCCCCCCC=CC=O
inactive: all assays above

CCC=CCCC=CC=O
inactive: all assays above

COC(OC)c1ccccc1
inactive: all assays above

COc1ccccc1
inactive: all assays above

CCCCCCCCC=CC=O
inactive: all assays above

C=C(C)C1CCC2(C)OC2C1 (stereo unspecified)
inactive: all assays above

CCc1occc(=O)c1O
inactive: all assays above

Cc1c(C)c(C)c(C=O)c(C)c1C
inactive: all assays above

CC(=O)C1(C)CC2=C(CCCC2(C)C)CC1C (stereo unspecified)
inactive: all assays above
